In general, IC50 refers to the point on the concentration scale where inhibition reaches its midpoint.

Molecules are shown by their SMILES. Some results are limits rather than exact numbers.

Chain of Voltage-dependent L-type calcium channel subunit alpha-1C (P15381 whole entry): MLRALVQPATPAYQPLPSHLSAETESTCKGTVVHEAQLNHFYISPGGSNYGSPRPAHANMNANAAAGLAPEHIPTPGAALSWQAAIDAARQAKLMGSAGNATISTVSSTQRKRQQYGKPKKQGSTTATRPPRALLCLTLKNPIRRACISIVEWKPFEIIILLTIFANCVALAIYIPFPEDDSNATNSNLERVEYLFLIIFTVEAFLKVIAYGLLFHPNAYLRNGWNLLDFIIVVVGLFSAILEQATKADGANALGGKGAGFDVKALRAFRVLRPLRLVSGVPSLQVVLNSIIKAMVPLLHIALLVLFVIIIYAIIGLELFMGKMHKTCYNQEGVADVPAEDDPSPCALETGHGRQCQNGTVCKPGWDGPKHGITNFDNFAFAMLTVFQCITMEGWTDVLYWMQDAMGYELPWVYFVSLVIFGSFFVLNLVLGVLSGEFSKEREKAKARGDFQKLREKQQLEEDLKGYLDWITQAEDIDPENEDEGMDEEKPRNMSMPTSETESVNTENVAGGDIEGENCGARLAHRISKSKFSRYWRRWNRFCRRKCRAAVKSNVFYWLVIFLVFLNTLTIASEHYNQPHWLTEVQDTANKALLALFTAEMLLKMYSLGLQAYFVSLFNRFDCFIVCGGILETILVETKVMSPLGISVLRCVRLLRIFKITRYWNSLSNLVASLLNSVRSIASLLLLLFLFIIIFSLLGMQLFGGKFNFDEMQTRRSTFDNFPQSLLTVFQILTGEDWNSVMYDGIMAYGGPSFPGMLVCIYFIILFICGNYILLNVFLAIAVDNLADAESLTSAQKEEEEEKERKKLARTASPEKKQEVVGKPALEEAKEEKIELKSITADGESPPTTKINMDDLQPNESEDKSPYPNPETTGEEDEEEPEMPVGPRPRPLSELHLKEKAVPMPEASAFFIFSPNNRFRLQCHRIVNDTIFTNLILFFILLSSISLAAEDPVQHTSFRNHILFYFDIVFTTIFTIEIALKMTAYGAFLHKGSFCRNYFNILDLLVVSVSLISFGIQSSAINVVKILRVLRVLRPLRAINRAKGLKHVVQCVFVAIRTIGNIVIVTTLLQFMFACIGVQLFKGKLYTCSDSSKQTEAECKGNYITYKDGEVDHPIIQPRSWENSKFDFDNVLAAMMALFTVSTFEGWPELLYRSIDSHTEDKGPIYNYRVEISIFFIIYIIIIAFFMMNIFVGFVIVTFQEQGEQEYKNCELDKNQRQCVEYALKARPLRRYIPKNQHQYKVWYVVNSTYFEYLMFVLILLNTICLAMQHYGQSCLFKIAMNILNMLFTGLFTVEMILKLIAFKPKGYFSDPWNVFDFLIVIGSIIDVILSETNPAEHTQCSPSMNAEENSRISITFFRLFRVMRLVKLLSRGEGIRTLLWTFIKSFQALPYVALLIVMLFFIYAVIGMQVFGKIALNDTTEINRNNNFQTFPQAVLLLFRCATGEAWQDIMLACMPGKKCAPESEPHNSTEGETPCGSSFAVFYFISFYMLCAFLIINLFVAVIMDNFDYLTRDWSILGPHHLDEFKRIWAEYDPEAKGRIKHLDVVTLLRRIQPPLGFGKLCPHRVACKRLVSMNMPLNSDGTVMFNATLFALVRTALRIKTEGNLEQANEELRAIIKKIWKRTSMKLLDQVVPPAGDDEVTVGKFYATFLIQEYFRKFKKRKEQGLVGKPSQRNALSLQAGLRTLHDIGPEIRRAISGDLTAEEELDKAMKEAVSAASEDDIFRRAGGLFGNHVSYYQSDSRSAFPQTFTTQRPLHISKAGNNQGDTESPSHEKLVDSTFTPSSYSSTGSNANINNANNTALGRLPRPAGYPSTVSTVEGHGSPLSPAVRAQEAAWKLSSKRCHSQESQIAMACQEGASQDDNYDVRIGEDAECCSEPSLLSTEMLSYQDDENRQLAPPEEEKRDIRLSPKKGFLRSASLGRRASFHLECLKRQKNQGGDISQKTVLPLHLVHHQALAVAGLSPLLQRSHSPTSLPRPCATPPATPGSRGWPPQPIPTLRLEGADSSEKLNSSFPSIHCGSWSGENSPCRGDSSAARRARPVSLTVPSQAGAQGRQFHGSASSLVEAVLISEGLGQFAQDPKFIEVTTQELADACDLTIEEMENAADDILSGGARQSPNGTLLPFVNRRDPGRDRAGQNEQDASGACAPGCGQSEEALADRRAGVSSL

This test has as its target Voltage-dependent L-type calcium channel subunit alpha-1C (Oryctolagus cuniculus, UniProt P15381). Briefly: Antagonist activity at rabbit CaV1.2alpha1C transfected in HEK293 cells by FLIPR assay. An outline of the steps: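 HEK293 cells stably transfected with rabbit CaV1.2α1C cDNA, plated at 4 × 10⁴ cells/well and cultured 4 days in DMEM with 10% FBS. Calcium influx is read on a FLIPR Tetra with a Fluo-8 no-wash calcium dye.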
Turning to `O=c1cc(O)n(CCc2cccc(C(F)(F)F)c2)c(=O)n1[C@@H]1C[C@@H]2CC[C@H]1C2`, the IC50 turned out to be 100 µM.
Take `O=c1cc(O)n(CCc2cccc(C(F)(F)F)c2)c(=O)n1[C@H]1C[C@H]2CC[C@@H]1C2`: the IC50 was over 100 µM.
On to `CC(Cn1c(O)cc(=O)n(C2CC3CCC2C3)c1=O)c1cccc(Cl)c1` (stereo not given), for which the IC50 is 5.1 µM.
As to `CC(C)(Cn1c(O)cc(=O)n(C2CCCC2)c1=O)c1cccc(Cl)c1`, the IC50 is 12.6 µM.
`O=c1cc(O)n(CC2(c3ccc(Cl)cc3)CC2)c(=O)n1C1CCCC1`: the half-maximal inhibitory concentration (IC50) is over 100 µM.
Regarding `COC(=O)[C@H](Cc1ccccc1)n1c(O)cc(=O)n(C2CCCC2)c1=O`, the half-maximal inhibitory concentration (IC50) was over 100 µM.
Turning to `O=c1cc(O)n(CCC(c2ccccc2)c2ccccc2)c(=O)n1C1CCCC1`, the half-maximal inhibitory concentration (IC50) came out at 4.7 µM.
With `O=c1cc(O)n(-c2cccc(C(F)(F)F)c2)c(=O)n1C1CCCC1`, the IC50 was over 100 µM.
Take `C[C@H](c1cccc2ccccc12)n1c(O)cc(=O)n(CCc2cccc(Cl)c2)c1=O`: the 50% inhibitory concentration (IC50) was determined as 10 µM.
On to `CCOC(=O)[C@@H]1CCC[C@@H]1n1c(=O)cc(O)n(CCc2cccc(Cl)c2)c1=O`, for which the IC50 amounted to 12.6 µM.
Regarding `O=c1cc(O)n(CCc2cccc(Cl)c2)c(=O)n1[C@H]1CCC[C@@H]1O`, the IC50 was over 100 µM.
Under `O=C(O)[C@H]1CC[C@@H](n2c(=O)cc(O)n(CCc3cccc(Cl)c3)c2=O)C1` stands over 100 µM; under `C[C@H]1[C@H](n2c(=O)cc(O)n(CCc3ccc(Cl)cc3)c2=O)C[C@@H]2C[C@H]1C2(C)C`, over 100 µM.
For `CC1(C)[C@@H]2CC[C@H](Cn3c(=O)cc(O)n(CCc4ccc(Cl)cc4)c3=O)[C@H]1C2`, the IC50 was over 100 µM.
Under `CC1(C)[C@@H]2CC[C@@]1(C)[C@@H](n1c(=O)cc(O)n(CCc3ccc(Cl)cc3)c1=O)C2` stands over 100 µM; under `O=c1cc(O)n(CCc2ccc(Cl)cc2)c(=O)n1[C@H]1C[C@H]2CC[C@@H]1C2`, 100 µM; under `O=c1cc(O)n(CCc2ccc(Cl)cc2)c(=O)n1C[C@H]1CCCO1`, over 100 µM.
As for `C[C@H](C1CCCCC1)n1c(=O)cc(O)n(CCc2ccc(Cl)cc2)c1=O`, the half-inhibitory concentration (IC50) was over 100 µM.
`C[C@@H]1[C@@H](n2c(=O)cc(O)n(CCc3cccc(Cl)c3)c2=O)C[C@H]2C[C@@H]1C2(C)C`: the 50% inhibitory concentration (IC50) is over 100 µM.
For `C[C@H]1[C@H](n2c(=O)cc(O)n(CCc3cccc(Cl)c3)c2=O)C[C@@H]2C[C@H]1C2(C)C` the value was over 100 µM; for `CC1(C)[C@@H]2CC[C@@]1(C)[C@@H](n1c(=O)cc(O)n(CCc3cccc(Cl)c3)c1=O)C2`, over 100 µM.
Under `O=c1cc(O)n(CCc2cccc(Cl)c2)c(=O)n1[C@@H]1C[C@@H]2CC[C@H]1C2` stands over 100 µM.
Take `O=c1cc(O)n(CCc2cccc(Cl)c2)c(=O)n1[C@H]1C[C@H]2CC[C@@H]1C2`: the half-maximal inhibitory concentration (IC50) was over 100 µM.
On to `C[C@H](C1CCCCC1)n1c(=O)cc(O)n(CCc2cccc(Cl)c2)c1=O`, for which the half-maximal inhibitory concentration (IC50) was over 100 µM.
Turning to `C[C@@H](C1CCCCC1)n1c(=O)cc(O)n(CCc2cccc(Cl)c2)c1=O`, the 50% inhibitory concentration (IC50) is over 100 µM.
In the case of `CC1(C)CCC[C@H]1n1c(=O)cc(O)n(CCc2cccc(Cl)c2)c1=O`, the IC50 is 4.7 µM.
As for `O=c1cc(O)n(CCc2cccc(Cl)c2)c(=O)n1C1CCCC1`, the half-inhibitory concentration (IC50) is over 100 µM.
Turning to `C[C@@H](C1CCCCC1)n1c(=O)cc(O)n(CCc2ccc(Cl)cc2)c1=O`, the IC50 was over 100 µM.
For `C[C@H]1CCC[C@H]1n1c(=O)cc(O)n(CCc2ccc(Cl)cc2)c1=O` the value was 10 µM; for `C[C@@H]1CCC[C@@H]1n1c(=O)cc(O)n(CCc2ccc(Cl)cc2)c1=O`, 5.1 µM.

Source of the values: BindingDB's records for doi:10.1021/jm4005048 (Northwestern University, 2013).
